Assay outcomes: PubChem BioAssay, Sanford-Burnham Center for Chemical Genomics
APJ antag: APJ receptor antagonism | CHO-K1 APJ beta-arrestin complementation, luminescence | inhibition, % at 20 µM | 0.32% of 330,000 active | AID 2521;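 active = inhibition above about 40% at 20 µM, limit read from the data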;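 also: cells challenged with 10 nM apelin-13 agonist together with compound; plate controls were apelin-13 plus DMSO wells for no effect and DMSO wells lacking apelin-13 for full effect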
Target sequence (P35414 whole entry, looked up): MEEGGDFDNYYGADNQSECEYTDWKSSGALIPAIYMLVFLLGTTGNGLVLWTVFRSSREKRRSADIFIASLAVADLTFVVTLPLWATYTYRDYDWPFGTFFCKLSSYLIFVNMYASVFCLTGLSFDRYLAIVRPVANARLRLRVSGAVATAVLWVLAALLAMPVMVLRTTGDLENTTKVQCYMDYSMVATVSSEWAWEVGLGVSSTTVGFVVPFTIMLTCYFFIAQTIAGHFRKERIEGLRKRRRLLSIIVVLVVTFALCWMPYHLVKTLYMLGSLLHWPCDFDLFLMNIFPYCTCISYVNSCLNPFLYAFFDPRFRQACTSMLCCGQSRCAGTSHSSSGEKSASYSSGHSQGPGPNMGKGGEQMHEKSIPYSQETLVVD
CXCR6 block: inhibitors of human CXCR6 receptor; O00574; CHO-K1 PathHunter CXCR6 beta-arrestin, luminescence; inhibition, % at 20 µM; 0.36% of 360,000 active; AID 602244; in the data active = inhibition above about 34%, passing the limit was not always enough;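 also: antagonist mode with CXCL16 agonist at 10 nM final; 0% = 10 nM CXCL16 with DMSO and 100% = unstimulated wells without agonist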
Target sequence (O00574 whole entry, looked up): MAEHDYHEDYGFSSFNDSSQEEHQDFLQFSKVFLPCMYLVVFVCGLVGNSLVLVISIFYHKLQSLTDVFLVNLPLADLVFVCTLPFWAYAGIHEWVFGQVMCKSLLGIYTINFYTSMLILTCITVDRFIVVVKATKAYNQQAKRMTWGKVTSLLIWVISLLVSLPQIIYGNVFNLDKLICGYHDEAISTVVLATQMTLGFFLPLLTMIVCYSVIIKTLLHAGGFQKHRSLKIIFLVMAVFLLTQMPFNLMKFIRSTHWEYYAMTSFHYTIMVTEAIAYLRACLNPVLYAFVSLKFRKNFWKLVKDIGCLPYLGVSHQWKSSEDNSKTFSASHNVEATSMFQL
CCR6 antagonist: CCR6 (human) receptor antagonism; P51684; CHO-K1 CCR6 PathHunter beta-arrestin, luminescence, CCL20-stimulated; inhibition, % at 20 µM; 0.49% of 340,000 active; AID 493098;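 active = compounds whose inhibition of the agonist-driven luminescence signal at 20 µM reaches about 50%, limit read from the data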;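 also: cells stimulated with CCL20 at 14 nM final; plate controls were DMSO with CCL20 for no effect and DMSO without agonist for full effect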
APJ ag: APJ receptor agonism | CHO-K1 APJ PathHunter beta-arrestin, luminescence; 0% DMSO wells, 100% apelin | activation, % at 20 µM | 0.11% of 330,000 active | AID 2520;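 active = activation more than six SD over the plate average, tested at 20 µM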;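 also: 0% = DMSO alone and 100% = apelin-13 at 10 nM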
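Assay system: engineered CHO-K1 APJ arrestin reporter cells; Amount: 1000 CHO-K1 reporter cells seeded per well; Dosing: one dose, 20 µM compound, 1% DMSO; Times: compound stimulation 90 min at 25 °C, detection 60 min; Measured by: luminescent beta-gal fragment complementation, chemiluminescent substrate; Read-out: APJ–arrestin association signal; Controls: DMSO vs Apelin-13 10 nM.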
EBI2 antag: EBI2 (human) antagonism; EBI2 beta-arrestin recruitment, luminescence, 7a,25-OHC stimulated; 0.81% of 360,000 active; inhibition, % at 5 µM; in the data active = inhibition above about 38%;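 also: enzyme fragment complementation signal reports receptor beta-arrestin coupling in cells; 0% = agonist plus DMSO wells and 100% = wells without agonist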
* marks the source's active call; other numbers are inactive results; . = not tested or not shown. Hits are enriched below; roughly 1.5% of the tested compounds scored in any of these assays.

SMILES | APJ antag | CXCR6 block | CCR6 antagonist | APJ ag | EBI2 antag
CCOC(=O)[C@]12CCCC=C1N(CCc1ccc(OC)c(OC)c1)C(=O)[C@H](CC(=O)N1CCCC1)C2 | . | . | . | . | -3.5
CC(=O)Nc1ccc(-c2ccnc3c2CC(C)(C(=O)Nc2ccc4c(c2)OCO4)O3)cc1 (stereo unspecified) | . | -11.2 | . | . | 10.8
CCCCCCCC/C=C\CCCCCCCC(=O)O | 22.6 | 15.1 | 13.4 | -5.7 | -0.4
COCCNC(=O)C1CCCN(C(=O)COc2ccc(C(C)(C)C)cc2)CC1 (stereo unspecified) | . | 2.3 | . | . | -9.3
CCN(C)C1CN(Cc2cn(Cc3cc(C)cc(C)c3)nn2)S(=O)(=O)C1 (stereo unspecified) | . | -7.9 | . | . | -3.3
O=C(O)c1ccc(N2Cc3ccccc3C2)cc1O | -10.7 | -4.2 | -0.8 | -1.9 | -15.5
Cc1nn(-c2ccccc2)c(Cl)c1CN(C(=O)CCl)c1cccc2ccccc12 | 13.8 | -1.5 | 18.0 | -2.6 | 59.5*
CSc1cc(-c2ccc(Cl)cc2)c(C(=O)NN)s1 | -5.5 | -9.9 | -0.7 | 2.2 | 13.4
Cc1ccc2cccc(OC(=O)c3ccc4c(c3)OCCO4)c2n1 | 26.2 | 35.0 | 52.2* | -4.1 | -13.0
CCCc1cc(=O)oc2cc(C)cc(OCC(=O)N3C[C@H]4C[C@@H](C3)c3cccc(=O)n3C4)c12 | . | 3.2 | . | . | -7.9
O=C(N/N=C/c1ccc(-c2ccccc2Cl)o1)c1ccccc1 | 1.0 | -4.8 | 10.2 | -2.5 | 4.0
Cc1nnc(NC(=O)CSc2nc3ccccc3o2)s1 | -0.9 | 9.2 | -8.5 | -2.1 | -1.9
O=C1C=CC(=O)c2c(O)c(N3CCN(CCOCCO)CC3)c(Br)c(O)c21 | . | 75.6* | 112.2* | . | -23.5
CC(NC(=O)/C(C#N)=C/c1ccc(Cl)c([N+](=O)[O-])c1)c1ccccc1 (stereo unspecified) | 8.6 | . | 92.5* | 8.6 | .
CC1=CN2C(=N)/C(=C/c3ccc(Sc4ccc(Cl)cc4)o3)C(=O)N=C2S1 | 20.1 | 19.0 | 52.5* | -2.6 | 3.3
Cc1ccccc1OCCCN1C(=O)C(=O)c2cccc(C)c21 | 47.8* | 29.7 | 58.1* | -8.2 | 11.6
Cn1c(=O)c([N+](=O)[O-])c(Cl)c2ccccc21 | . | 88.4* | 100.8* | . | 16.0
Cc1nc2c(-c3ccc(Cl)cc3)c(C)[nH]n2c(=O)c1Cc1ccccc1 | -4.5 | 43.1* | 47.4 | 1.1 | -20.0
O=C(O)c1cc([N+](=O)[O-])ccc1N1CCCCC1 | 1.2 | 9.1 | 12.9 | -3.9 | -2.4
CN1/C(=C/C(=O)c2nc(S(C)(=O)=O)ncc2Cl)C(C)(C)c2ccccc21 | 23.9 | 35.1 | 37.0 | -2.8 | 57.7*
Cc1cc(C)c2cc(C#N)c(NCCNC(=O)c3ccccn3)nc2c1 | . | . | . | . | -8.0
COC(=O)C1CCN(C2CN(Cc3ccc([N+](=O)[O-])cc3)S(=O)(=O)C2)CC1 (stereo unspecified) | . | 2.2 | . | . | -1.8
O=[N+]([O-])c1ccc(NNC(=S)Nc2ccc(F)cc2)cc1 | 21.7 | 25.4 | 68.0* | -0.4 | 3.4
COCCn1c(N)c(N(Cc2ccccc2)C(=O)c2oc3ccccc3c2C)c(=O)[nH]c1=O | -18.6 | -8.3 | 9.6 | -0.9 | -1.8
O=C(CSc1nnc(SCc2ccccc2)s1)N/N=C/C=C\c1ccco1 | 10.4 | 0.3 | 31.6 | -4.1 | 12.3
SMILES | APJ antag | CXCR6 block | CCR6 antagonist | APJ ag | EBI2 antag
CCc1nc2ccc(C(=O)NCCCN3CCCC3=O)cn2c1N(CC)Cc1cccc(Br)c1 | . | 2.8 | . | . | 10.9
O=C(O)c1ccc(N2C(=O)/C(=C/c3ccc(-c4ccc([N+](=O)[O-])cc4)o3)C=C2c2ccccc2)cc1 | 18.7 | 44.8* | . | -2.2 | -8.6
CCOc1ccc(-c2nc(N)ncc2-c2ccccc2)c(O)c1 | -6.1 | 6.1 | 2.7 | -2.3 | 38.8
COc1ccccc1-c1cc(C(F)(F)F)nc(S(=O)(=O)CCCC(=O)NCc2ccc(F)cc2)n1 | 8.3 | 40.5* | 23.5 | -0.1 | 8.7
C=CCNCCCCOc1ccc(C)cc1[N+](=O)[O-] | 7.7 | -6.1 | 10.5 | -2.1 | -19.0
S=C(NNC(=S)Nc1ccc(Cl)cc1)NNc1ccccc1 | . | 22.4 | . | . | 32.1
CCOc1ccc(-n2cc(C(=O)Nc3cccc(OC)c3)c3cc(OC)c(OC)cc3c2=O)cc1 | -7.9 | -0.4 | 7.8 | 2.2 | 14.6
COc1cc(/C=C/c2ccc3cccc(O)c3n2)ccc1O | 14.9 | 42.8* | 66.8* | -0.9 | 8.5
CCN(CC)S(=O)(=O)c1ccc2c(c1)C(=NO)c1cc(S(=O)(=O)N(CC)CC)ccc1-2 | 17.5 | 21.8 | 39.4 | -7.4 | 50.4*
CCOc1ccc(S(=O)(=O)NCCC(=O)NCC(c2ccc(F)cc2)N2CCOCC2)cc1 (stereo unspecified) | 6.0 | 0.0 | 5.3 | 4.6 | -9.4
CC1(C(=O)NCCCN2CCCC2=O)CCN1CCc1ccccc1 (stereo unspecified) | . | -0.2 | . | . | -5.8
COC(=O)C1=C(C)N(Cc2ccc(C)cc2)C(=O)/C1=C\c1ccc(O)c(OC)c1 | 14.2 | 36.3* | 34.5 | -0.6 | 7.1
CCOc1ccc(C(=O)NC(=S)Nc2ccc(N3CCC(C)CC3)cc2)cc1[N+](=O)[O-] | . | 23.7 | 53.0* | . | 8.3
O=C(CNC(=O)c1cccs1)Nc1ccncc1 | 7.2 | -1.1 | -9.8 | -0.4 | -12.5
CCC1CCCCN1C(=O)Nc1cc(Cl)ccc1OC (stereo unspecified) | 4.9 | 3.3 | 8.4 | -3.2 | 4.5
CCN1/C(=C/C=C/c2oc3ccc(-c4ccccc4)cc3[n+]2CC)Oc2ccc(-c3ccccc3)cc21 | 10.8 | 22.4 | 59.8* | -1.0 | -9.6
CC1OC2CC(=O)OC2C2=C1C(=O)c1c(O)cccc1C2=O (stereo unspecified) | . | 78.9* | . | . | -27.9
Cc1ccc2cc3c(N)c(C(=O)N4CC(=O)Nc5ccccc54)sc3nc2c1 | 97.6* | . | . | -20.4 | .
CC(=O)c1cccc(NC(=S)NC(=O)c2cncc(Br)c2)c1 | 28.2 | 28.1 | 56.0* | -7.9 | 3.8
COCOc1ccc(-c2ncc(OC)nc2NC(=O)c2ccsc2)cc1 | . | 2.3 | . | . | -7.9
Oc1cccc2ccc(/C=C/c3ccccc3Br)nc12 | 33.9 | 32.0 | 62.2* | -10.7 | 1.2
Cc1ccc(S(=O)(=O)N/N=C/c2cccc([N+](=O)[O-])c2)cc1 | 50.6* | 8.6 | 36.6 | -8.5 | -9.0
Cc1ccc(N2CC(C(=O)OCC(=O)Nc3c(C)cccc3C)CC2=O)cc1 (stereo unspecified) | . | 3.9 | . | . | 9.3
N/C(=N\OC(=O)c1ccc2ccccc2c1)c1ccncc1 | -49.4 | -11.8 | -1.9 | 9.0 | 6.6
CC1=NNC(=O)/C1=C\c1cn(-c2ccccc2)nc1-c1ccccc1 | . | 33.8 | 24.1 | . | 62.7*
N#CC1=C(N)C(C#N)(C#N)C(c2ccncc2)C2CN(C(=O)OCc3ccccc3)CC=C12 (stereo unspecified) | 16.1 | 23.0 | 56.1* | -7.6 | 14.2
O=[N+]([O-])c1cc([N+](=O)[O-])c2nonc2c1Nc1ccccc1O | 2.3 | 14.2 | 36.4 | -2.5 | 12.9
